Laboratory results: ChEMBL document CHEMBL4665627 (Eur J Med Chem, 2019)
In brackets after ≈: the same amount, converted by molar mass.

Experiments:
Type in all cases: functional
Acinetobacter baumannii = experiment: Antibacterial activity against Acinetobacter baumannii assessed as inhibition of bacterial growth after 24 hrs by CLSI protocol based two fold serial dilution method
Outline: (§1)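 Two-fold serial broth dilution in 96-well plates following CLSI; MIC (mM) taken as the lowest concentration giving complete growth inhibition; MIC values from three independent experiments.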

Candida albicans [1] = experiment: Antifungal activity against Candida albicans ATCC 90023 assessed as inhibition of fungal growth after 24 hrs by CLSI protocol based two fold serial dilution method; outline: as §1
Escherichia coli [2] = experiment: Antibacterial activity against Escherichia coli ATCC 25922 assessed as inhibition of bacterial growth after 24 hrs by CLSI protocol based two fold serial dilution method; outline: as §1
Candida albicans [3] = experiment: Antifungal activity against Candida albicans assessed as inhibition of fungal growth after 24 hrs by CLSI protocol based two fold serial dilution method; outline: as §1
Staphylococcus aureus [4] = experiment: Antibacterial activity against Staphylococcus aureus ATCC 25923 assessed as inhibition of bacterial growth after 24 hrs by CLSI protocol based two fold serial dilution method; outline: as §1
Staphylococcus aureus [5] = experiment: Antibacterial activity against Staphylococcus aureus assessed as inhibition of bacterial growth after 24 hrs by CLSI protocol based two fold serial dilution method; outline: as §1
Candida tropicalis = experiment: Antifungal activity against Candida tropicalis assessed as inhibition of fungal growth after 24 hrs by CLSI protocol based two fold serial dilution method; outline: as §1
Pseudomonas aeruginosa [6] = experiment: Antibacterial activity against Pseudomonas aeruginosa ATCC 27853 assessed as inhibition of bacterial growth after 24 hrs by CLSI protocol based two fold serial dilution method; outline: as §1
Staphylococcus aureus [7] = experiment: Antibacterial activity against methicillin-resistant Staphylococcus aureus N315 assessed as inhibition of bacterial growth after 24 hrs by CLSI protocol based two fold serial dilution method
Klebsiella pneumoniae = experiment: Antibacterial activity against Klebsiella pneumoniae assessed as inhibition of bacterial growth after 24 hrs by CLSI protocol based two fold serial dilution method; outline: as §1
Enterococcus faecalis = experiment: Antibacterial activity against Enterococcus faecalis assessed as inhibition of bacterial growth after 24 hrs by CLSI protocol based two fold serial dilution method; outline: as §1
Candida parapsilosis = experiment: Antifungal activity against Candida parapsilosis ATCC 22019 assessed as inhibition of fungal growth after 24 hrs by CLSI protocol based two fold serial dilution method; settings: Lodderomyces parapsilosis; outline: as §1
Pseudomonas aeruginosa [8] = experiment: Antibacterial activity against Pseudomonas aeruginosa assessed as inhibition of bacterial growth after 24 hrs by CLSI protocol based two fold serial dilution method; outline: as §1
Aspergillus fumigatus = experiment: Antifungal activity against Aspergillus fumigatus assessed as inhibition of fungal growth after 24 hrs by CLSI protocol based two fold serial dilution method; outline: as §1
Escherichia coli [9] = experiment: Antibacterial activity against Escherichia coli assessed as inhibition of bacterial growth after 24 hrs by CLSI protocol based two fold serial dilution method; outline: as §1
Staphylococcus aureus [10] = experiment: Antibacterial activity against Staphylococcus aureus ATCC 29213 assessed as inhibition of bacterial growth after 24 hrs by CLSI protocol based two fold serial dilution method

Row | SMILES | MIC (Acinetobacter baumannii) | MIC (Candida albicans [1]) | MIC (Escherichia coli [2]) | MIC (Candida albicans [3]) | MIC (Staphylococcus aureus [4]) | MIC (Staphylococcus aureus [5]) | MIC (Candida tropicalis) | MIC (Pseudomonas aeruginosa [6]) | MIC (Staphylococcus aureus [7]) | MIC (Klebsiella pneumoniae) | MIC (Enterococcus faecalis) | MIC (Candida parapsilosis) | MIC (Pseudomonas aeruginosa [8]) | MIC (Aspergillus fumigatus) | MIC (Escherichia coli [9]) | MIC (Staphylococcus aureus [10])
1 | CCn1cc(-c2csc(N)n2)c(=O)c2cc(N3CCN(c4cc5c(cc4F)c(=O)c(-c4csc(N)n4)cn5CC)CC3)c(Cl)cc21 | 757 µM (≈ 513 µg/mL) | 757 µM (≈ 513 µg/mL) | 757 µM (≈ 513 µg/mL) | 757 µM (≈ 513 µg/mL) | 757 µM (≈ 513 µg/mL) | 757 µM (≈ 513 µg/mL) | 757 µM (≈ 513 µg/mL) | 757 µM (≈ 513 µg/mL) | 757 µM (≈ 513 µg/mL) | 379 µM (≈ 257 µg/mL) | 757 µM (≈ 513 µg/mL) | 757 µM (≈ 513 µg/mL) | 757 µM (≈ 513 µg/mL) | 189 µM (≈ 128 µg/mL) | 189 µM (≈ 128 µg/mL) | 757 µM (≈ 513 µg/mL)
2 | C#CCN1CCN(c2cc3c(cc2F)c(=O)c(-c2csc(N)n2)cn3CC)CC1 | 19 µM (≈ 7.82 µg/mL) | 19 µM (≈ 7.82 µg/mL) | 19 µM (≈ 7.82 µg/mL) | 19 µM (≈ 7.82 µg/mL) | 39 µM (≈ 16 µg/mL) | 19 µM (≈ 7.82 µg/mL) | 39 µM (≈ 16 µg/mL) | 5 µM (≈ 2.06 µg/mL) | 20 µM (≈ 8.23 µg/mL) | 10 µM (≈ 4.12 µg/mL) | 19 µM (≈ 7.82 µg/mL) | 10 µM (≈ 4.12 µg/mL) | 19 µM (≈ 7.82 µg/mL) | 19 µM (≈ 7.82 µg/mL) | 156 µM (≈ 64.2 µg/mL) | 5 µM (≈ 2.06 µg/mL)
3 | CCn1cc(-c2csc(N)n2)c(=O)c2cc(F)c(N3CCN(Cc4ccc(Cl)cc4Cl)CC3)cc21 | 482 µM (≈ 257 µg/mL) | 482 µM (≈ 257 µg/mL) | 482 µM (≈ 257 µg/mL) | 482 µM (≈ 257 µg/mL) | 60 µM (≈ 31.9 µg/mL) | 482 µM (≈ 257 µg/mL) | 482 µM (≈ 257 µg/mL) | 121 µM (≈ 64.4 µg/mL) | 15 µM (≈ 7.99 µg/mL) | 241 µM (≈ 128 µg/mL) | 121 µM (≈ 64.4 µg/mL) | 15 µM (≈ 7.99 µg/mL) | 241 µM (≈ 128 µg/mL) | 482 µM (≈ 257 µg/mL) | 241 µM (≈ 128 µg/mL) | 241 µM (≈ 128 µg/mL)
4 | CCn1cc(-c2csc(N)n2)c(=O)c2cc(F)c(N3CCN(C)CC3)cc21 | 331 µM (≈ 128 µg/mL) | 165 µM (≈ 63.9 µg/mL) | 165 µM (≈ 63.9 µg/mL) | 165 µM (≈ 63.9 µg/mL) | 41 µM (≈ 15.9 µg/mL) | 165 µM (≈ 63.9 µg/mL) | 661 µM (≈ 256 µg/mL) | 165 µM (≈ 63.9 µg/mL) | 331 µM (≈ 128 µg/mL) | 83 µM (≈ 32.2 µg/mL) | 331 µM (≈ 128 µg/mL) | 331 µM (≈ 128 µg/mL) | 331 µM (≈ 128 µg/mL) | 331 µM (≈ 128 µg/mL) | 661 µM (≈ 256 µg/mL) | 331 µM (≈ 128 µg/mL)
5 | CCCCCCCCN1CCN(c2cc3c(cc2F)c(=O)c(-c2csc(N)n2)cn3CC)CC1 | 528 µM (≈ 256 µg/mL) | 1060 µM (≈ 512 µg/mL) | 1060 µM (≈ 512 µg/mL) | 1060 µM (≈ 512 µg/mL) | 264 µM (≈ 128 µg/mL) | 264 µM (≈ 128 µg/mL) | 264 µM (≈ 128 µg/mL) | 264 µM (≈ 128 µg/mL) | 528 µM (≈ 256 µg/mL) | 264 µM (≈ 128 µg/mL) | 528 µM (≈ 256 µg/mL) | 264 µM (≈ 128 µg/mL) | 264 µM (≈ 128 µg/mL) | 16 µM (≈ 7.77 µg/mL) | 264 µM (≈ 128 µg/mL) | 528 µM (≈ 256 µg/mL)
6 | CCCCCCCCCCCCN1CCN(c2cc3c(cc2F)c(=O)c(-c2csc(N)n2)cn3CC)CC1 | 473 µM (≈ 256 µg/mL) | 946 µM (≈ 513 µg/mL) | 946 µM (≈ 513 µg/mL) | 473 µM (≈ 256 µg/mL) | 946 µM (≈ 513 µg/mL) | 473 µM (≈ 256 µg/mL) | 236 µM (≈ 128 µg/mL) | 473 µM (≈ 256 µg/mL) | 946 µM (≈ 513 µg/mL) | 946 µM (≈ 513 µg/mL) | 946 µM (≈ 513 µg/mL) | 473 µM (≈ 256 µg/mL) | 473 µM (≈ 256 µg/mL) | 473 µM (≈ 256 µg/mL) | 473 µM (≈ 256 µg/mL) | 946 µM (≈ 513 µg/mL)
7 | OC(Cn1cncn1)(Cn1cncn1)c1ccc(F)cc1F [FLUCONAZOLE] |  | 7 µM (≈ 2.14 µg/mL) |  | 13 µM (≈ 3.98 µg/mL) |  |  | 26 µM (≈ 7.96 µg/mL) |  |  |  |  | 13 µM (≈ 3.98 µg/mL) |  | 836 µM (≈ 256 µg/mL) |  | 
8 | CCOC(=O)CN1CCN(c2cc3c(=O)c(-c4csc(N)n4)cn(CC)c3cc2Cl)CC1 | 135 µM (≈ 64.3 µg/mL) | 67 µM (≈ 31.9 µg/mL) | 1080 µM (≈ 513 µg/mL) | 269 µM (≈ 128 µg/mL) | 135 µM (≈ 64.3 µg/mL) | 135 µM (≈ 64.3 µg/mL) | 135 µM (≈ 64.3 µg/mL) | 269 µM (≈ 128 µg/mL) | 67 µM (≈ 31.9 µg/mL) | 67 µM (≈ 31.9 µg/mL) | 539 µM (≈ 257 µg/mL) | 135 µM (≈ 64.3 µg/mL) | 269 µM (≈ 128 µg/mL) | 539 µM (≈ 257 µg/mL) | 269 µM (≈ 128 µg/mL) | 539 µM (≈ 257 µg/mL)
9 | CCn1cc(-c2csc(N)n2)c(=O)c2cc(F)c(N3CCN(C=O)CC3)cc21 | 319 µM (≈ 128 µg/mL) | 166 µM (≈ 66.6 µg/mL) | 160 µM (≈ 64.2 µg/mL) | 160 µM (≈ 64.2 µg/mL) | 160 µM (≈ 64.2 µg/mL) | 638 µM (≈ 256 µg/mL) | 638 µM (≈ 256 µg/mL) | 80 µM (≈ 32.1 µg/mL) | 638 µM (≈ 256 µg/mL) | 319 µM (≈ 128 µg/mL) | 319 µM (≈ 128 µg/mL) | 160 µM (≈ 64.2 µg/mL) | 638 µM (≈ 256 µg/mL) | 638 µM (≈ 256 µg/mL) | 638 µM (≈ 256 µg/mL) | 638 µM (≈ 256 µg/mL)
